Test results from ChEMBL document CHEMBL2440101, “Total syntheses and cytotoxicity of kealiiquinone, 2-deoxy-2-aminokealiiquinone and analogs” (Bioorg Med Chem Lett, 2013).

Test system: MCF7
Experiment: Cytotoxicity against human MCF7 cells after 96 hrs by MTT assay
Format: functional, cell-based
Conditions: MCF7, 96 h
Method in brief: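 MCF7 breast cancer cells; MTT growth assay with cisplatin as positive control. IC50 taken from cytotoxicity (concentration-response) plots and reported with SEM.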

Row | SMILES | IC50
1 | COC1=C(OC)C(=O)c2c(cc3c([nH]c(=O)n3C)c2-c2ccc(OC)cc2)C1=O | 91.9 µM
2 | COC1=C(OC)C(=O)c2c(cc3c(nc(N)n3C)c2-c2ccc(OC)cc2)C1=O | 43.8 µM
3 | COc1ccc(-c2c3cc(OC)c(OC)cc3cc3c2nc(N)n3C)cc1 | 28.8 µM
4 | COc1ccc(-c2c3nc(N)n(C)c3cc3cc(OC)c(OC)c(OC)c23)cc1 | > 100 µM
5 | COc1ccc(-c2c3cc(OCc4ccccc4)c(OC)cc3cc3c2ncn3C)cc1 | 92 µM
6 | COc1ccc(-c2c3cc(OC)c(OC)cc3cc3c2ncn3C)cc1 | 28 µM
7 | COc1ccc(-c2c3ncn(C)c3cc3cc(OC)c(OC)c(OC)c23)cc1 | 99.8 µM
8 | COC1=C(OC)C(=O)c2c(cc3c(ncn3C)c2-c2ccc(OC)cc2)C1=O | 41.1 µM
9 | COc1ccc(-c2c3[nH]c(=O)n(C)c3cc3cc(OC)c(OC)c(OC)c23)cc1 | 29.9 µM
10 | COc1ccc(-c2c3cc(OC)c(OC)c(OC)c3cc3c2nc(N)n3C)cc1 | 22.7 µM
11 | COc1ccc(-c2c3cc(OC)c(OC)c(OC)c3cc3c2ncn3C)cc1 | 68.2 µM
12 | COc1ccc(-c2c3cc(O)c(OC)cc3cc3c2ncn3C)cc1 | > 100 µM
13 | COc1ccc(-c2c3cc(O)c(OC)cc3cc3c2[nH]c(=N)n3C)cc1 [KEALIININE A] | 23.4 µM
